Among the data in ChEMBL document CHEMBL4613213, “Anibamine and Its Analogues: Potent Antiplasmodial Agents from Aniba citrifolia” (J Nat Prod, 2020) are IC50 and CC50 values, retold here.

The test system of one data set is A2780. The data set can be described thus: Cytotoxicity against human A2780 cells assessed as reduction in cell viability after 2 days by AlamarBlue assay. The data set is classed as ADME, cell-based. Conditions: A2780, 48 h. For orientation: Resazurin is reduced to fluorescent resorufin, in cell work by metabolically active cells.
Another data set relates to Plasmodium falciparum. The data set can be described thus: Antiplasmodial activity against Plasmodium falciparum Dd2 assessed as reduction in parasite growth after 72 hrs by SYBR Green 1 staining based assay. The data set is classed as functional, organism-based. Conditions: Plasmodium falciparum, Dd2, 72 h; read-out: IC50. Summed up: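 Dd2 cultures started at ring stage, 1% hematocrit and 1% parasitemia. Grown 72 h at 37 °C in 5% CO2/5% O2/90% N2 across increasing drug concentrations. Viability read by SYBR Green I DNA quantitation in lysis buffer. IC50 from nonlinear regression; mean of three independent determinations, each in triplicate, ± SEM.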

A short description of data set [1]: Cytotoxicity against mouse 3T3 cells by neutral red uptake assay. It counts as cell-based. Conditions: NIH3T3 cells, read-out: TC50 (the source's name).

A value given as a limit tells only on which side of the number the result lay.

As for `CCCCCCCC/C=C\c1c(C)c(/C=C\CCCCCCCC)c2[n+](c1C)CCC2` [ANIBAMINE], the figures for the concentration for half-maximal inhibition (IC50) in the data set on A2780 and with Plasmodium falciparum were 223 nM and 170 nM, respectively. Besides, the CC50 in data set [1] is greater than 22000 nM.
